These results are taken from ChEMBL document CHEMBL1156561, “Discovery of piperidine carboxamide TRPV1 antagonists” (Bioorg Med Chem Lett, 2008).

SMILES strings stand for the structures. Calls of active or inactive are those of the source.

Data set [1] has as its target T1, Transient receptor potential cation channel subfamily V member 1 (Homo sapiens, UniProt Q8NER1). The data set can be described thus: Displacement of [3H]RTX from human TRPV1 receptor expressed in HEK293 cell membrane. The format is cell membranes.
Data set [2] has as its target T1, Transient receptor potential cation channel subfamily V member 1. The data set can be described thus: Antagonist activity at human TRPV1 receptor assessed as inhibition of capsaicin-induced calcium flux by FLIPR. The format is functional. Put shortly:
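Capsaicin-evoked Ca2+ flux in cells expressing TRPV1, read on a FLIPR with a Ca2+-sensitive fluorescent dye. Antagonism was taken as inhibition of the capsaicin response.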
(Calcium flux is commonly read through the fluorescence of an indicator in the cells.)

Data set [3] can be described thus: Apparent permeability from apical to basolateral side of human Caco-2 cells. The format is ADME, cell-based. (In general: Passage across Caco-2 layers is used to estimate intestinal permeability.)
Data set [4] concerns the target Cytochrome P450 3A4 (Homo sapiens, UniProt P08684). The experiment in a line: Inhibition of recombinant CYP3A4. The format is ADME.
Data set [5] addresses Cytochrome P450 2D6 (Homo sapiens, UniProt P10635). The data set can be described thus: Inhibition of recombinant CYP2D6. The format is ADME.
Data set [6] is described as follows: Metabolic stability in human liver microsomes assessed as half life. The format is ADME, Microsome. In general terms: Liver microsomes are vesicles of endoplasmic reticulum, rich in cytochrome P450 enzymes.
A short description of data set [7]: Metabolic stability in rat liver microsomes assessed as half life. The format is ADME, Microsome.
The subject of data set [8] is Caco-2. The data set can be described thus: Ratio of permeability from basolateral to apical over apical to basolateral side of human Caco-2 cells.
Data set [9] has as its target T1, Transient receptor potential cation channel subfamily V member 1. The experiment in a line: Antagonist activity at human TRPV1 receptor assessed as inhibition of capsaicin-induced calcium flux at 1 uM by FLIPR. The format is functional.

T1 sequence (Q8NER1 whole entry): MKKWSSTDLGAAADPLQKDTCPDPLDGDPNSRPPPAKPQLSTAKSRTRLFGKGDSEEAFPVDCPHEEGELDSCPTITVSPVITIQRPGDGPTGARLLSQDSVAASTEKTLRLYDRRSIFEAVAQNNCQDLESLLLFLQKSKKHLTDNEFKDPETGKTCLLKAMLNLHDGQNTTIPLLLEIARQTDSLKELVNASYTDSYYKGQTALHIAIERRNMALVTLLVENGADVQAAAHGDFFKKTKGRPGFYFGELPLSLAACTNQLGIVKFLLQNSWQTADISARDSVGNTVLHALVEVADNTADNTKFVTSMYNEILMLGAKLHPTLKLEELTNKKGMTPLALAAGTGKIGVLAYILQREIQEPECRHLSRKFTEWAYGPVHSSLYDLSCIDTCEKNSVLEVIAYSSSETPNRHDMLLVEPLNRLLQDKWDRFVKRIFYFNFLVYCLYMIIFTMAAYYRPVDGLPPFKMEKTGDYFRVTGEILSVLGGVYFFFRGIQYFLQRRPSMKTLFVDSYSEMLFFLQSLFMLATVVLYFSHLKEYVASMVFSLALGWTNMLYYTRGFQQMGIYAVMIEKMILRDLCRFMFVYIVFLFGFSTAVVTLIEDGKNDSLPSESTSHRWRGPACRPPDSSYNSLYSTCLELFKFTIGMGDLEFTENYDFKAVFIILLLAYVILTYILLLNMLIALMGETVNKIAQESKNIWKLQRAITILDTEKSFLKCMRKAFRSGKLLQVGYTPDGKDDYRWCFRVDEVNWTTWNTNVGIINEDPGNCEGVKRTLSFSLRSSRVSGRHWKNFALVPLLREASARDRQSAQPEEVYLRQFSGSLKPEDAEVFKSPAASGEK
Sequence of Cytochrome P450 2D6 (P10635 whole entry): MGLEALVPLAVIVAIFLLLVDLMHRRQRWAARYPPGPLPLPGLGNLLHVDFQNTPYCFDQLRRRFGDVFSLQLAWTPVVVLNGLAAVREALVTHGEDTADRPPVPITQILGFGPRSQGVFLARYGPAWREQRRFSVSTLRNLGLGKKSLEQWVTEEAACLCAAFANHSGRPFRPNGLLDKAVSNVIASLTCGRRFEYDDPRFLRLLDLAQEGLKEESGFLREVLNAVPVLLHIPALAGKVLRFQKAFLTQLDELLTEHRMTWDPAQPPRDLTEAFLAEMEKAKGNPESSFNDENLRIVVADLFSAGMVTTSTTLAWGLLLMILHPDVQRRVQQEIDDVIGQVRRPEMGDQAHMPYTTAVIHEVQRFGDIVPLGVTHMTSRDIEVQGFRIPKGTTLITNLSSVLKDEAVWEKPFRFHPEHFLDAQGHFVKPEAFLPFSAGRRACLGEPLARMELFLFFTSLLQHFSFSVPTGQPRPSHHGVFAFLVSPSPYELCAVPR
Sequence of Cytochrome P450 3A4 (P08684 whole entry): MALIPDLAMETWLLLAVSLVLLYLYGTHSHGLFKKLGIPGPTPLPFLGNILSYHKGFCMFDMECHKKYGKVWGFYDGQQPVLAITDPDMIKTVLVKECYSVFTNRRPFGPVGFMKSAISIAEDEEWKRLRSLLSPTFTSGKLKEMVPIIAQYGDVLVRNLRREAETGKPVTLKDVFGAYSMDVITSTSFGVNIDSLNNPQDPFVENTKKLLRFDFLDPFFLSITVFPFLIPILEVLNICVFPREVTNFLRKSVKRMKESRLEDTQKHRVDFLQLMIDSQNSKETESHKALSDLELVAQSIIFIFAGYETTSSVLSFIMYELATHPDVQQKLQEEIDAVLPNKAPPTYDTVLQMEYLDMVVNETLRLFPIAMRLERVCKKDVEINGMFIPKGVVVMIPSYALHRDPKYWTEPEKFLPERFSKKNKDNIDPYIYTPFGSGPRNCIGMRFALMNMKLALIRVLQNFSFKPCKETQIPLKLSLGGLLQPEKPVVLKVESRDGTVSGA

Regarding `CC(C)(C)c1ccc(N2CCC(C(=O)Nc3ccc4c(c3)NC(=O)CO4)CC2)cc1`, the Ki (in general, a measure of affinity in units of concentration, obtained from inhibition or displacement) in data set [1] was determined as 142 nM.

Consider `CC1(C(=O)O)Oc2ccc(NC(=O)C3CCN(c4cc(F)c(F)c(F)c4)CC3)cc2NC1=O` (stereo not drawn), for which the outcome in data set [2] was inactive.

Take `O=C(Nc1ccc2c(c1)NC(=O)C(CCO)O2)C1CCN(c2cc(F)c(F)c(F)c2)CC1` (stereo not drawn): the Papp A→B (as a rule, how fast a substance crosses the layer from the apical side) in data set [3] was 1.5 ×10⁻⁶ cm/s. The IC50 (usually the concentration that gives 50% inhibition) in data set [4] is 3700 nM; in data set [2], 5 nM; in data set [5] it was above 10000 nM. The half-life (as a rule, the time needed for the level to fall by half in the phase considered) in data set [6] was 55 min; in data set [7], 79 min. Also, in data set [8], the Ratio stood at 10.6.

Regarding `CC(=O)N1CCc2cc(NC(=O)C3CCN(c4cccc(C(F)(F)F)c4)CC3)ccc21`, the IC50 in data set [2] was above 9000 nM.

For the molecule `O=C1COc2ccc(NC(=O)C3CCN(c4cccc(C(F)(F)F)c4)CC3)cc2N1`, the IC50 in data set [2] came out at 180 nM. Besides, the results for the half-life in data set [6] and in data set [7] were 17.3 min and 2.8 min, respectively.

For `O=C(Nc1ccc2cc[nH]c2c1)C1CCN(c2cccc(C(F)(F)F)c2)CC1`, in [2], the IC50 is above 9000 nM.

`O=C1COc2ccc(NC(=O)C3CCN(c4cc(F)c(F)c(F)c4)CC3)cc2N1`: in data set [1], the Ki was 49 nM. Moreover, the IC50 in data set [2] amounted to 59 nM. The half-life is 58.9 min in data set [6] and 63.8 min in data set [7].

With `O=C1COc2cc(NC(=O)C3CCN(c4cc(F)c(F)c(F)c4)CC3)ccc2N1`, the inhibition (in general, how much of the control response was suppressed) in [9] came to 55%.

As to `O=C1COc2ccc(NC(=O)C3CCN(c4cccc(Cl)c4)CC3)cc2N1`, in [1], the inhibition constant Ki turned out to be 97 nM. The half-life in data set [6] is 27.7 min; in data set [7] it was 4.4 min.

Regarding `O=C1COc2cccc(NC(=O)C3CCN(c4cc(F)c(F)c(F)c4)CC3)c2N1`, in data set [9], the inhibition turned out to be 9%.

On to `O=C1COc2ccc(NC(=O)C3CCN(c4cc(F)cc(F)c4)CC3)cc2N1`, for which the half-life in data set [6] came out at 81.7 min; in data set [7] it was 19.4 min.

Consider `O=C(Nc1ccc2c(c1)NC(=O)C(C(=O)O)O2)C1CCN(c2cc(F)c(F)c(F)c2)CC1` (stereo not drawn), for which the result in [2] was inactive.

Consider `COC(=O)CC1Oc2ccc(NC(=O)C3CCN(c4cc(F)c(F)c(F)c4)CC3)cc2NC1=O` (stereo not drawn), for which, in data set [2], the IC50 came to 890 nM.

In data set [1], `O=C1COc2ccc(NC(=O)C3CCN(c4ccccc4C(F)(F)F)CC3)cc2N1` showed a Ki of 68 nM. That is a double-digit nanomolar value.

In the case of `O=C(O)CC1Oc2ccc(NC(=O)C3CCN(c4cc(F)c(F)c(F)c4)CC3)cc2NC1=O` (stereo not drawn), the inhibition in data set [9] was 5%.

As for `CN1C(=O)COc2ccc(NC(=O)C3CCN(c4cc(F)c(F)c(F)c4)CC3)cc21`, the result in [2] was inactive.

In data set [1], `Cc1cccc(N2CCC(C(=O)Nc3ccc4c(c3)NC(=O)CO4)CC2)c1C` returned a Ki of 28 nM. Besides, the half-life in data set [6] was above 60 min; in data set [7], 6.5 min.

Take `CC(C)c1ccccc1N1CCC(C(=O)Nc2ccc3c(c2)NC(=O)CO3)CC1`: the figures for the half-life in data set [6] and in [7] were 11.4 min and 9 min, respectively.

`O=C1COc2ccc(NC(=O)C3CCN(c4cccc(F)c4Br)CC3)cc2N1` registered a Ki in data set [1] of 81 nM. In addition, the values for the half-life in data set [6] and in [7] were 15.6 min and 7.2 min, respectively.

With `Cc1c(Cl)cccc1N1CCC(C(=O)Nc2ccc3c(c2)NC(=O)CO3)CC1`, the inhibition constant (Ki) in data set [1] turned out to be 100 nM.

`O=C1COc2ccc(NC(=O)C3CCN(c4ccc(F)c(F)c4)CC3)cc2N1`: the half-life is 44.3 min in [6] and 15.5 min in [7].

Consider `O=C1COc2c(cccc2NC(=O)C2CCN(c3cc(F)c(F)c(F)c3)CC2)N1`, for which the result in data set [2] was inactive.

On to `CCOC(=O)C1Oc2ccc(NC(=O)C3CCN(c4cc(F)c(F)c(F)c4)CC3)cc2NC1=O` (stereo not drawn), for which the result in data set [2] was inactive.
